Assay results published in ChEMBL document CHEMBL1129424, “Heterocyclic amides: inhibitors of acyl-CoA:cholesterol O-acyl transferase with hypocholesterolemic activity in several species and antiatherosclerotic activity in the rabbit” (J Med Chem, 1996).
Values belong to the compound of their own block, whether it stands above or below them.

Assays:
[1] = target: T1, Sterol O-acyltransferase 1 (Rattus norvegicus, UniProt O70536); test: Inhibition of Acyl coenzyme A:cholesterol acyltransferase 1 from rat liver microsomes
T1 sequence (O70536 whole entry): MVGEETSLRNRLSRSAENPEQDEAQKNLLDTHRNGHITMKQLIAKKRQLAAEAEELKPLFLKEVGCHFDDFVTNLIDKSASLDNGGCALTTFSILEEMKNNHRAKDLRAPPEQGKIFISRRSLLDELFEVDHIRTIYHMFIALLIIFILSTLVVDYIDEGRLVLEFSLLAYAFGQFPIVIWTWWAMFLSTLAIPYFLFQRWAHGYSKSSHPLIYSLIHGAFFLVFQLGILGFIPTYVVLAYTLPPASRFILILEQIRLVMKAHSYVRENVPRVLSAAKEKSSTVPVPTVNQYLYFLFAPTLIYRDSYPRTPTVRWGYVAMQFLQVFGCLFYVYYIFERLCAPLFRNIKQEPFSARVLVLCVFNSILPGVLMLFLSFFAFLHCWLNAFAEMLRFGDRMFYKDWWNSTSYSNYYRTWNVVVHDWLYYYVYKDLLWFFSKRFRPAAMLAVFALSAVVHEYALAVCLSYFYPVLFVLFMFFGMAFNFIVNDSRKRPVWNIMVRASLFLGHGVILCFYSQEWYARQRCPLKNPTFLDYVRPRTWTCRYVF
How it was run: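 Microsomes isolated from livers of cholesterol-fed rats were incubated with compound and [1-14C]oleoyl-CoA to measure ACAT inhibition; IC50 reported in μM.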

Rattus norvegicus [2] = test: Percent change in total cholesterol in the acute cholesterol-fed rat model (APCC) of hypercholesterolemia at 3 mg/Kg; assay type: functional
How it was run: (§1)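 Acute rat model: compound given by gavage at 30 or 3 mg/kg in 1.5% carboxymethylcellulose/0.2% Tween-20 in water (3-4 pm). Rats then fed overnight a diet with 5.5% peanut oil, 1.5% cholesterol, 0.5% cholic acid. Result is percent decrease in plasma total cholesterol versus controls.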

Rattus norvegicus [3] = test: Percent change in total cholesterol in the acute cholesterol-fed rat model (APCC) of hypercholesterolemia at 30 mg/Kg; assay type: functional; how it was run: as §1
[4] = Acyl coenzyme A:cholesterol acyltransferase inhibition in cell culture measured in murine IC-21 macrophages.
How it was run: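 Murine IC-21 macrophages preincubated 16 h in serum-free DMEM with albumin (20 μM) and phosphatidylserine/cholesterol vesicles; then compound in DMSO for 1 h, then 14C-sodium oleate added for 4 more h. Lipids extracted in hexane/2-propanol with [14C]cholesterol internal standard; neutral lipids separated by TLC, phosphorimaged; protein by Lowry. IC50 is the concentration giving 50% inhibition.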

[5] = target: T2, Sterol O-acyltransferase 1 (Rattus norvegicus) (UniProt O70536); test: Inhibition of rat liver microsomal Acyl coenzyme A:cholesterol acyltransferase 1 from rabbit plasma after an oral dose of 25 mg/kg; assay type: cell-free
T2 sequence (whole entry): T1 sequence (O70536 whole entry)
How it was run: (§2)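 Male New Zealand white rabbits conditioned to meal feeding for 1 week, then given a meal containing drug at 25 mg/kg in 3% peanut oil/3% coconut oil vehicle. Plasma was sampled at 0, 1, 2 and 4 h and extracted into hexane, then redissolved in chloroform/methanol (2:1). It was assayed for liver microsomal ACAT inhibition against standards of compound spiked into rabbit plasma in DMSO.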

Oryctolagus cuniculus [6] = test: Percent change in plasma total cholesterol at dose 25 mg/Kg in rabbits; assay type: functional
How it was run: (§3)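 Injured cholesterol-fed rabbits: diet of 0.5% cholesterol, 3% peanut oil, 3% coconut oil for 9 weeks (1 week before, 8 weeks after surgery), producing thoracic aortic and iliac-femoral lesions. Doses 1, 5 or 25 mg/kg. Thoracic aortic lesion coverage, plasma total cholesterol and triglycerides given as percent change versus control; Student's t-test, p < 0.05.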

Oryctolagus cuniculus [7] = test: Percent change in plasma triglyceride levels at dose 25 mg/Kg in rabbits; assay type: functional; how it was run: as §3
Oryctolagus cuniculus [8] = test: Percent change in lesion coverage relative to control in the thoracic aorta at dose 25 mg/Kg in rabbits; assay type: functional; how it was run: as §3
[9] = target: T2, Sterol O-acyltransferase 1 (Rattus norvegicus); test: Compound at 1 mg/Kg was tested for the inhibition of rat liver microsomal Acyl coenzyme A:cholesterol acyltransferase 1 in plasma drawn from chow fed rabbits; assay type: cell-free
[10] = target: T2, Sterol O-acyltransferase 1 (Rattus norvegicus); test: Compound at 25 mg/Kg was tested for the inhibition of rat liver microsomal Acyl coenzyme A:cholesterol acyltransferase 1 in plasma drawn from chow fed rabbits; assay type: cell-free; how it was run: as §2
[11] = target: T2, Sterol O-acyltransferase 1 (Rattus norvegicus); test: Compound at 5 mg/Kg was tested for the inhibition of rat liver microsomal Acyl coenzyme A:cholesterol acyltransferase 1 in plasma drawn from chow fed rabbits; assay type: cell-free
Canis familiaris = test: CDOG represents the C-fed female Beagle dog model, data expressed as percent change in TC relative to untreated controls at compound concentration of 10 mg/Kg; assay type: functional, Canis lupus familiaris
How it was run: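 Cholesterol-fed female Beagle dogs given bulk drug in capsules daily before meals for 1 week at 10 mg/kg. Plasma total cholesterol compared before and after treatment.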

Oryctolagus cuniculus [12] = test: Percent change in lesion coverage relative to control in the thoracic aorta at dose 5 mg/Kg in rabbits; assay type: functional; how it was run: as §3
Oryctolagus cuniculus [13] = test: Percent change in plasma total cholesterol at dose 1 mg/Kg in rabbits; assay type: functional; how it was run: as §3
Oryctolagus cuniculus [14] = test: Percent change in plasma total cholesterol at dose 5 mg/Kg in rabbits; assay type: functional; how it was run: as §3
Oryctolagus cuniculus [15] = test: Percent change in plasma triglyceride levels at dose 1 mg/Kg in rabbits; assay type: functional; how it was run: as §3
Oryctolagus cuniculus [16] = test: Percent change in plasma triglyceride levels at dose 5 mg/Kg in rabbits; assay type: functional; how it was run: as §3
Oryctolagus cuniculus [17] = test: Percent change in lesion coverage relative to control in the thoracic aorta at dose 1 mg/Kg in rabbits; assay type: functional; how it was run: as §3
Rattus norvegicus [18] = organism: Rattus norvegicus; test: Compound was tested for the percent change in total cholesterol (TC) by chronic rat model; assay type: functional
Oryctolagus cuniculus [19] = test: Percent change in TC relative to untreated controls at 5 mg/Kg in cholesterol fed rabbits (CFR)
Oryctolagus cuniculus [20] = test: Percent change in TC relative to untreated controls at 25 mg/Kg in cholesterol fed rabbits (CFR)

Structure (SMILES): CCCCCCCCCCCCc1cnn(C(C(=O)Nc2c(OC)cc(OC)cc2OC)c2ccccc2)c1 (stereo not given)
IC50 [1]: 46 nM
DeltaTC (Rattus norvegicus [2]): -59%
DeltaTC (Rattus norvegicus [3]): -72%

Structure (SMILES): CCCCCCCCCCCCc1cc(C2(C(=O)Nc3c(OC)cc(OC)cc3OC)CCCC2)no1
IC50 [1]: 100 nM
DeltaTC (Rattus norvegicus [3]): -29%

Structure (SMILES): CCCCCCCCCCCCc1cc(C(C(=O)Nc2ccc(F)cc2F)c2ccccc2)on1 (stereo not given)
IC50 [1]: 51 nM
DeltaTC (Rattus norvegicus [3]): -50%

Structure (SMILES): CCCCCCCCCCCCc1cc(CC(=O)Nc2c(OC)cc(OC)cc2OC)on1
IC50 [1]: 32 nM
DeltaTC (Rattus norvegicus [2]): -42%
DeltaTC (Rattus norvegicus [3]): -59%

Structure (SMILES): CCCCCCCCCCCCc1noc(C(C(=O)Nc2c(OC)cc(OC)cc2OC)c2ccccc2)n1 (stereo not given)
IC50 [1]: 31 nM
DeltaTC (Rattus norvegicus [2]): -58%
DeltaTC (Rattus norvegicus [3]): -60%

Structure (SMILES): CCCCCCCCCCCCc1cc(C(C(=O)Nc2ccc(F)cc2F)c2ccccc2)no1 (stereo not given)
IC50 [1]: 100 nM
DeltaTC (Rattus norvegicus [3]): -29%

Structure (SMILES): CCCCCCCCCCC(C)(C)C(=O)Nc1c(OC)cc(OC)cc1OC [CL-976]
DeltaTC (Oryctolagus cuniculus [6]): -24%
DeltaTC (Oryctolagus cuniculus [7]): -7%
Activity (Oryctolagus cuniculus [8]): -41%

Structure (SMILES): CCCCCCCCCCCCc1cc(C(C)(C)C(=O)Nc2c(OC)cc(OC)cc2OC)no1
IC50 [1]: 150 nM
DeltaTC (Rattus norvegicus [3]): -40%

Structure (SMILES): CCCCCCCCCCCCc1cn(C(C(=O)Nc2c(OC)cc(OC)cc2OC)c2ccccc2)cn1 (stereo not given)
IC50 [1]: 110 nM
DeltaTC (Rattus norvegicus [2]): -43%
DeltaTC (Rattus norvegicus [3]): -62%

Further lines, with some results ahead:

IC50 [1]: 31 nM
Structure (SMILES): CCCCCCCCCCCCc1nc(C(C(=O)Nc2c(OC)cc(OC)cc2OC)c2ccccc2)no1 (stereo not given)
DeltaTC (Rattus norvegicus [2]): -56%
DeltaTC (Rattus norvegicus [3]): -54%

IC50 [1]: 24 nM
Structure (SMILES): CCCCCCCCCCCCc1cc(C(C(=O)Nc2c(C(C)C)cccc2C(C)C)c2ccccc2)no1 (stereo not given)

IC50 [1]: 22 nM
IC50 [4]: 54 nM
inhibition [5]: 12%
Structure (SMILES): CCCCCCCCCCCCc1cn(C(C(=O)Nc2c(OC)cc(OC)cc2OC)c2ccccc2)nn1 (stereo not given)
DeltaTC (Rattus norvegicus [2]): -66%
DeltaTC (Rattus norvegicus [3]): -69%

IC50 [1]: 14 nM
Structure (SMILES): CCCCCCCCCCCCc1nnc(C(C(=O)Nc2c(C(C)C)cccc2C(C)C)c2ccccc2)o1 (stereo not given)
DeltaTC (Rattus norvegicus [2]): -23%
DeltaTC (Rattus norvegicus [3]): -64%

IC50 [1]: 15 nM
inhibition [9]: 0%
inhibition [10]: 94%
inhibition [11]: 46%
IC50 [4]: 170 nM
inhibition [5]: 94%
Structure (SMILES): CCCCCCCCCCCCc1cc(C(C(=O)Nc2c(OC)cc(OC)cc2OC)c2ccccc2)on1 (stereo not given)
CDOG (Canis familiaris): -44
Activity (Oryctolagus cuniculus [12]): -46%
DeltaTC (Oryctolagus cuniculus [13]): -26%
DeltaTC (Oryctolagus cuniculus [6]): -26%
DeltaTC (Oryctolagus cuniculus [14]): -32%
DeltaTC (Oryctolagus cuniculus [15]): 1%
DeltaTC (Oryctolagus cuniculus [7]): 168%
DeltaTG (Oryctolagus cuniculus [16]): 111%
Activity (Oryctolagus cuniculus [17]): -53%
Activity (Oryctolagus cuniculus [8]): -32%
CPCC (Rattus norvegicus [18]): -65
DeltaTC (Rattus norvegicus [2]): -68%
DeltaTC (Rattus norvegicus [3]): -68%
DeltaTC (Oryctolagus cuniculus [19]): -64%
DeltaTC (Oryctolagus cuniculus [20]): -76%

IC50 [1]: 19 nM
Structure (SMILES): CCCCCCCCCCCCc1cc(C(C(=O)Nc2c(C(C)C)cccc2C(C)C)c2ccccc2)on1 (stereo not given)
DeltaTC (Rattus norvegicus [2]): -10%
DeltaTC (Rattus norvegicus [3]): -52%

IC50 [1]: 22 nM
inhibition [9]: 0%
inhibition [10]: 92%
inhibition [11]: 68%
IC50 [4]: 310 nM
inhibition [5]: 92%
Structure (SMILES): CCCCCCCCCCCCc1cc(C(C(=O)Nc2c(OC)cc(OC)cc2OC)c2ccccc2)no1 (stereo not given)
CDOG (Canis familiaris): -44
Activity (Oryctolagus cuniculus [12]): -29%
DeltaTC (Oryctolagus cuniculus [13]): -17%
DeltaTC (Oryctolagus cuniculus [6]): -27%
DeltaTC (Oryctolagus cuniculus [14]): -27%
DeltaTC (Oryctolagus cuniculus [15]): 24%
DeltaTC (Oryctolagus cuniculus [7]): 157%
DeltaTG (Oryctolagus cuniculus [16]): 66%
Activity (Oryctolagus cuniculus [17]): -20%
Activity (Oryctolagus cuniculus [8]): -36%
CPCC (Rattus norvegicus [18]): -61
DeltaTC (Rattus norvegicus [2]): -50%
DeltaTC (Rattus norvegicus [3]): -72%
DeltaTC (Oryctolagus cuniculus [19]): -66%

IC50 [1]: 17 nM
IC50 [4]: 48 nM
inhibition [5]: 21%
Structure (SMILES): CCCCCCCCCCCCc1nnc(C(C(=O)Nc2c(OC)cc(OC)cc2OC)c2ccccc2)o1 (stereo not given)
CPCC (Rattus norvegicus [18]): -39
DeltaTC (Rattus norvegicus [2]): -64%
DeltaTC (Rattus norvegicus [3]): -57%
